From ChEMBL document CHEMBL4814076, “Discovery of a Potent and Selective Covalent Inhibitor of Bruton's Tyrosine Kinase with Oral Anti-Inflammatory Activity” (ACS Med Chem Lett, 2021)
Active and inactive are the calls of the source. The rule behind the calls is not given here.

Legend:
[1] = Inhibition of BTK in Wistar rat whole blood assessed as reduction in anti-IgD-induced B220/CD86+ expression incubated for 1 hr followed anti-IgD stimulation and measured after overnight by flow cytometry analysis; type: tissue-based; details: Rattus norvegicus, Blood, 1 h
Procedure, shortened: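 B-cell activation induced by anti-IgD in rat whole blood, read as B220+CD86+ cells.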

[2] = target: T1, Tyrosine-protein kinase Tec (Homo sapiens, UniProt P42680); experiment: Inhibition of recombinant human TEC (174 to end residues) using EFPIYDFLPAKKK as substrate incubated for 40 mins in presence of [gamma33P]ATP by scintillation counting method
T1 sequence (P42680 whole entry): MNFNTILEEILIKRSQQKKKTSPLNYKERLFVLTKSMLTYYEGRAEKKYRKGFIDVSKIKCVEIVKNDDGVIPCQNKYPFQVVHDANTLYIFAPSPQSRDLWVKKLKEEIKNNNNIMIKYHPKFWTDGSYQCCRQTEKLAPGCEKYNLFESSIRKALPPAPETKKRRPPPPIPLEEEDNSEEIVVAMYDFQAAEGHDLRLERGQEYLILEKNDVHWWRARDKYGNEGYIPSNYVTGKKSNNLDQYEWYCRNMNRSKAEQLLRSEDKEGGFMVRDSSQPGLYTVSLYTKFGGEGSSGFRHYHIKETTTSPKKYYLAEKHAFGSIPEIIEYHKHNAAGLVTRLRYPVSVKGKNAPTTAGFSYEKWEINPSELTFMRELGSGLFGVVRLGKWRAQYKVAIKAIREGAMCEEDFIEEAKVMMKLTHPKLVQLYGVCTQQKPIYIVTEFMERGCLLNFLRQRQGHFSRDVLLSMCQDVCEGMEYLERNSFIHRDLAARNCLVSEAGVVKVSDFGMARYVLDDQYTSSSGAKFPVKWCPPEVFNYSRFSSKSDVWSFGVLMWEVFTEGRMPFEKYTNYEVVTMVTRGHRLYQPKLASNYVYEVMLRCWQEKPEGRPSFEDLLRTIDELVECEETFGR

[3] = target: Serine/threonine-protein kinase B-raf (Homo sapiens, UniProt P15056); experiment: Inhibition of recombinant human B-RAF (416 to end residues) using myelin basic protein as substrate incubated for 40 mins in presence of [gamma33P]ATP by scintillation counting method
Sequence of Serine/threonine-protein kinase B-raf (P15056 whole entry, the tested form may be a part): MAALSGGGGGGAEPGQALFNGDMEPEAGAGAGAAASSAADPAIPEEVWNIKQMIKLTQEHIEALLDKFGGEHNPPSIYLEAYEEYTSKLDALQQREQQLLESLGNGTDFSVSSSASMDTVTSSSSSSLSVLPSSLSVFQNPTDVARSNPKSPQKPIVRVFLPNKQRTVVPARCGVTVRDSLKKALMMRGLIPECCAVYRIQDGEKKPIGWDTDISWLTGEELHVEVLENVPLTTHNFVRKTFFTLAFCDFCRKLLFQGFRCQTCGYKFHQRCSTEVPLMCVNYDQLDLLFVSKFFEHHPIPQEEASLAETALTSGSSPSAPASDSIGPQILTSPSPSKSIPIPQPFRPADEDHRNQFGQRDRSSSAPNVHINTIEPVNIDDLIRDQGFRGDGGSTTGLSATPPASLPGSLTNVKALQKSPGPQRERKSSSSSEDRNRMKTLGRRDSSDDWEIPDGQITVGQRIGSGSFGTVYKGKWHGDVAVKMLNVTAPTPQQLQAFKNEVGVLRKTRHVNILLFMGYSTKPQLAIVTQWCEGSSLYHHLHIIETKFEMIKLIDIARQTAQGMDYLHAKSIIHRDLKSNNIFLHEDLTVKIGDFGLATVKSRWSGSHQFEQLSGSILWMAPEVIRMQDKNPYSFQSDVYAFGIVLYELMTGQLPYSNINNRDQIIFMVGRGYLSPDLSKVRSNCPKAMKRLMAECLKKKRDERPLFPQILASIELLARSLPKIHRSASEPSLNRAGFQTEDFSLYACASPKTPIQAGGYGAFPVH

[4] = target: Proto-oncogene tyrosine-protein kinase Src (Homo sapiens, UniProt P12931); experiment: Inhibition of recombinant human SRC (1 to 530 residues) using GGEEEEYFELVKKKK as substrate incubated for 40 mins in presence of [gamma33P]ATP by scintillation counting method
Sequence of Proto-oncogene tyrosine-protein kinase Src (P12931 2-536 limits assumed): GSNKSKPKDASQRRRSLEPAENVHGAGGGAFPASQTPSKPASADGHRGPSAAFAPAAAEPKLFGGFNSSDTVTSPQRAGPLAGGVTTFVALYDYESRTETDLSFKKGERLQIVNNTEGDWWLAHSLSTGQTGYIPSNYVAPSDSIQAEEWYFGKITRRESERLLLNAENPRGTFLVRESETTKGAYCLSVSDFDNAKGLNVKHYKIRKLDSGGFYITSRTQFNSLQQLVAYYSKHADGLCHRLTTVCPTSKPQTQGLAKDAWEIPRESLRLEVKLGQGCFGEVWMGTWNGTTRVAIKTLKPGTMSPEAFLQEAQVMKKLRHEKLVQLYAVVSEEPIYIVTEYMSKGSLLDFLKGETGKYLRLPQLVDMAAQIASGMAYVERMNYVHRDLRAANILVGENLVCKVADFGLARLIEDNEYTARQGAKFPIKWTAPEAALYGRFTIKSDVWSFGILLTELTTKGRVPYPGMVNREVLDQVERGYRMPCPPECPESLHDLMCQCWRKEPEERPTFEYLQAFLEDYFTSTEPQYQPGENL

[5] = Volume of distribution at steady state in Sprague-Dawley rat at 5 mg/kg, po or 1 mg/kg, iv measured upto 24 hrs by LC-MS/MS analysis; type: ADME, organism-based; details: in vivo, read-out: Vdss
Procedure, shortened: (§1)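 Rats (nonfasted; IV 1 mg/kg, PO 5 mg/kg) and dogs (fasted; IV 0.5 mg/kg, PO 2.5 mg/kg) dosed from 20% hydroxypropyl-β-cyclodextrin solution.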

[6] = Half life in Sprague-Dawley rat at 1 mg/kg, iv measured upto 24 hrs by LC-MS/MS analysis; type: ADME, organism-based; details: in vivo; procedure, shortened: as §1
[7] = Clearance in Beagle dog at 2.5 mg/kg, po or 0.5 mg/kg, iv measured upto 24 hrs by LC-MS/MS analysis; type: ADME, organism-based, Canis lupus familiaris; details: in vivo; procedure, shortened: as §1
[8] = Volume of distribution at steady state in Beagle dog at 2.5 mg/kg, po or 0.5 mg/kg, iv measured upto 24 hrs by LC-MS/MS analysis; type: ADME, organism-based, Canis lupus familiaris; details: in vivo, read-out: Vdss; procedure, shortened: as §1
[9] = Half life in Beagle dog at 0.5 mg/kg, iv measured upto 24 hrs by LC-MS/MS analysis; type: ADME, organism-based, Canis lupus familiaris; details: in vivo; procedure, shortened: as §1
[10] = Oral bioavailability in Beagle dog at 2.5 mg/kg measured upto 24 hrs by LC-MS/MS analysis; type: ADME, organism-based, Canis lupus familiaris; details: in vivo; procedure, shortened: as §1
[11] = In vivo protein occupancy at BTK in Wistar rat at 3 mg/kg, po measured after 24 hrs by ELISA relative to control; type: functional
Procedure, shortened: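 Single oral dose of 3 mg/kg in rats. BTK occupancy compared with plasma concentration over time out to 48 h.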

[12] = target: T2, Tyrosine-protein kinase BTK (Homo sapiens, UniProt Q06187); experiment: Irreversible covalent inhibition of recombinant unphosphorylated human GST-tagged BTK kinase domain (389 to 659 residues) expressed in insect cells assessed as protein-compound adduct formation under native conditions by HPLC analysis
T2 sequence (Q06187 whole entry, the tested form may be a part): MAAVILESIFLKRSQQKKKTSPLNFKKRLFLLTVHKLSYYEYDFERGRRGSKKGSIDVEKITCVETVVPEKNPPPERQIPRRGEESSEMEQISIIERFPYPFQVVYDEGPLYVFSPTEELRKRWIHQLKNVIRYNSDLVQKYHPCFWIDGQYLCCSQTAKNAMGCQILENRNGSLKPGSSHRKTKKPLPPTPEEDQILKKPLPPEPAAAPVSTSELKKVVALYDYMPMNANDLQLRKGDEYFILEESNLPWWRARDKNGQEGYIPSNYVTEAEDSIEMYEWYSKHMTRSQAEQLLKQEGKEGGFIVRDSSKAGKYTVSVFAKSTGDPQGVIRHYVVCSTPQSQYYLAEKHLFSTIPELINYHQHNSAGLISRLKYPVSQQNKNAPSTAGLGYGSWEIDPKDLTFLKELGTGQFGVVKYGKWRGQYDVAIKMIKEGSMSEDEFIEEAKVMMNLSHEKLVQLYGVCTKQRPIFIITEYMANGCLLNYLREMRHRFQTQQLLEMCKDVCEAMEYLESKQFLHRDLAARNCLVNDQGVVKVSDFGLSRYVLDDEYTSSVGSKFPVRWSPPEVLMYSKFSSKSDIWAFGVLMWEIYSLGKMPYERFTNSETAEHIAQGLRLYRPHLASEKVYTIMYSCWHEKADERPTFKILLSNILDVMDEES
Procedure, shortened: (§2)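 BTK protein incubated with compound. Adduct mass measured under denaturing and nondenaturing conditions.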

[13] = target: T2, Tyrosine-protein kinase BTK; experiment: Irreversible covalent inhibition of recombinant unphosphorylated human GST-tagged BTK kinase domain (389 to 659 residues) expressed in insect cells assessed as protein-compound adduct formation under denaturing conditions by HPLC analysis; procedure, shortened: as §2
[14] = target: T2, Tyrosine-protein kinase BTK; experiment: Inhibition of BTK in human whole blood assessed as inhibition of IgM-induced B-cell activation; type: tissue-based

In the case of `C=CC(=O)N1CC[C@@H](NC(=O)c2sc3nccc4c3c2NC(=O)N4c2ccc(Oc3ccccc3)cc2C)C1`, the IC50 [1] is reported as 130 nM, the IC50 [2] is reported as 409 nM and the IC50 [3] is reported as 7840 nM. For the same molecule, the IC50 [4] was 3490 nM, the Vd [5] was 1 L/kg and the half-life [6] was 0.3 h. The clearance [7] was 8 mL/min/kg, the Vd [8] was 1.1 L/kg and the half-life [9] was 1.9 h. For the same molecule, the bioavailability [10] was 68%, the Activity [11] was 70% and the inhibition [12] was “Active”. The inhibition [13] was “Active” and the IC50 [14] was 84 nM.
